Our source for the Activity and MIC values is ChEMBL document CHEMBL1137699, “Synthesis, antibacterial and anticonvulsant evaluations of some cyclic enaminones” (Eur J Med Chem, 2009).

The subject of experiment [1] is Mus musculus. The experiment is described as follows: Anticonvulsant activity against maximal electroshock-induced seizures in mouse at 300 mg/kg, ip. Format: functional, organism-based. Also on record: dose 300 mg/kg. On the technique in general: Protection in the maximal electroshock model is a classic sign of anticonvulsant action.
The test system of experiment [2] is Mus musculus. Nature of the experiment: Anticonvulsant activity against subcutaneous pentylenetetrazole-induced seizures in mouse at 300 mg/kg, ip. On the set-up: dose 300 mg/kg. Format: functional, organism-based.
The test system of experiment [3] is Mus musculus. Nature of the experiment: Anticonvulsant activity against maximal electroshock-induced seizures in mouse at <=100 mg/kg, ip. Format: functional, organism-based.
Experiment [4] concerns Mus musculus. Nature of the experiment: Anticonvulsant activity against subcutaneous pentylenetetrazole-induced seizures in mouse at <=100 mg/kg, ip. Format: functional, organism-based.
The test system of experiment [5] is Staphylococcus aureus. The experiment is described as follows: Antibacterial activity against methicillin-susceptible Staphylococcus aureus clinical isolate after 18 hrs by NCCLS M7-A4 method. Format: functional. In a few lines: (§1)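 Test compounds dissolved in 80% DMSO in water. Clinical isolates came from a MRSA reference laboratory culture collection. Final inoculum 10^7 CFU/ml, incubated 35 °C for 18 h. MIC taken as the lowest concentration completely inhibiting growth. Reference strains S. aureus ATCC 25923, S. epidermidis ATCC 12228 and E. faecalis ATCC 29212 served as test controls.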

Experiment [6] relates to Staphylococcus. The experiment is described as follows: Antibacterial activity against methicillin-sensitive coagulase-negative Staphylococcus clinical isolate after 18 hrs by NCCLS M7-A4 method. Format: functional. Summed up: as §1
In experiment [7] the test system is Haemophilus influenzae. Nature of the experiment: Antibacterial activity against Haemophilus influenzae clinical isolate after 18 hrs by NCCLS M7-A4 method. Format: functional. In a few lines:
(§2)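 Agar dilution on Mueller–Hinton agar with 5% sheep blood, per NCCLS/CLSI. Compounds were dissolved in 80% DMSO in water and tested over 0.12–16. Incubation was 35 °C for 18 h. MIC was read as the lowest concentration completely inhibiting growth. Line 4 used clinical isolates (n = 7 for H. influenzae).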

For experiment [8], the system named is Streptococcus pneumoniae. Nature of the experiment: Antibacterial activity against Streptococcus pneumoniae clinical isolate after 18 hrs by NCCLS M7-A4 method. Format: functional. Summed up:
as §2

The subject of experiment [9] is Enterococcus. The experiment is described as follows: Antibacterial activity against vancomycin-sensitive Enterococcus clinical isolate after 18 hrs by NCCLS M7-A4 method. Format: functional. Summed up: as §1
The test system of experiment [10] is Escherichia coli. The experiment is described as follows: Antibacterial activity against Escherichia coli ATCC 25922 after 18 hrs by NCCLS M7-A4 method. Format: functional, organism-based. In a few lines: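 Reference E. coli strain tested by NCCLS/CLSI agar dilution. Compounds were in 80% DMSO in water over a 0.12–16 dilution range, incubated at 35 °C for 18 h.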

The test system of experiment [11] is Staphylococcus aureus. The experiment is described as follows: Antibacterial activity against Staphylococcus aureus ATCC 25923 after 18 hrs by NCCLS M7-A4 method. Format: functional, organism-based. Summed up:
(§3)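 Agar dilution on Mueller–Hinton agar, following NCCLS (now CLSI) guidance. Test compounds were dissolved in 80% DMSO in water and tested at 0.12 to 16. Plates were incubated at 35 °C for 18 h. The MIC was the lowest concentration giving complete growth inhibition.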

Experiment [12] relates to Staphylococcus epidermidis. The experiment is described as follows: Antibacterial activity against Staphylococcus epidermidis ATCC 12228 after 18 hrs by NCCLS M7-A4 method. Format: functional, organism-based. Summed up:
as §3

Experiment [13] deals with Enterococcus faecalis. Nature of the experiment: Antibacterial activity against Enterococcus faecalis ATCC 29212 after 18 hrs by NCCLS M7-A4 method. Format: functional, organism-based. Summed up: as §3
Experiment [14] deals with Haemophilus influenzae. The experiment is described as follows: Antibacterial activity against Haemophilus influenzae ATCC 49247 after 18 hrs by NCCLS M7-A4 method. Format: functional, organism-based. In a few lines:
as §2

The source made the active and inactive calls. No cut-off for these calls is given here. Bounds are passed on as bounds.

For the compound `COC(=O)C1C(=O)C=C(Nc2ccc(N3CCOCC3)c(F)c2)CC1c1ccccc1` (centres undefined), the result in experiment [1] and in [2] was inactive.
Consider `COC(=O)C1C(=O)C=C(Nc2ccc(N3CCN(C(=O)OC(C)(C)C)CC3)c(F)c2)CC1C` (centres undefined), for which the result in experiment [1] and in [2] was inactive.
As for `COC(=O)C1C(=O)C=C(NCCCc2ccccc2)CC1c1ccccc1` (centres undefined), the outcome in [1] and in experiment [2] was inactive.
With `CCOC(=O)C1C(=O)C=C(Nc2ccc(F)cc2)CC1C` (centres undefined), the result in experiment [3] and in [4] was Active.
In the case of `COC(=O)C1C(=O)C=C(Nc2ccc(Cl)cn2)CC1c1ccccc1` (centres undefined), the result in experiment [1] and in experiment [2] was inactive.
On to `CCOC(=O)C1C(=O)C=C(NCCCc2ccccc2)CC1c1ccccc1` (centres undefined), for which the outcome in experiment [1] and in experiment [2] was inactive.
`COC(=O)C1C(=O)C=C(Nc2ccc(N3CCOCC3)c(F)c2)CC1C` (centres undefined): the result in experiment [1] and in experiment [2] was inactive.
Regarding `CCOC(=O)C1C(=O)C=C(Nc2cccc(Cl)c2)CC1C` (centres undefined), the outcome in experiment [3] and in [4] was Active.
On to `COC(=O)C1C(=O)C=C(NCCCCc2ccccc2)CC1c1ccccc1` (centres undefined), for which the result in experiment [1] and in experiment [2] was inactive.
`CCOC(=O)C1C(=O)C=C(NCCc2ccccc2)CC1C` (centres undefined): the outcome in experiment [3] was Active.
For the compound `CCOC(=O)C1C(=O)C=C(Nc2ccc(Br)cc2)CC1c1ccccc1` (centres undefined), the outcome in experiment [1] and in experiment [2] was inactive.
As to `COC(=O)C1C(=O)C=C(N2CCN(c3ccc([N+](=O)[O-])cc3F)CC2)CC1c1ccccc1` (centres undefined), the outcome in experiment [1] and in experiment [2] was inactive.
For the compound `CCOC(=O)C1C(=O)C=C(NC[C@H]2CN(c3ccc(N4CCOCC4)c(F)c3)C(=O)O2)CC1C` (some centres undefined), the outcome in experiment [1], in experiment [2], in [10], in experiment [11], in [12] and in experiment [13] was inactive. Moreover, in experiment [14], the outcome was inactive. Besides, the MIC in experiment [5], in experiment [6], in [7], in experiment [8] and in [9] was more than 16 mg/L throughout.
Consider `COC(=O)C1C(=O)C=C(NC[C@H]2CN(c3ccc(N4CCOCC4)c(F)c3)C(=O)O2)CC1C` (some centres undefined), for which the outcome in [1], in experiment [2], in experiment [10], in [11], in [12] and in experiment [13] was inactive. The outcome in experiment [14] was inactive. For the same compound, the MIC in experiment [5], in experiment [6], in [7], in [8] and in experiment [9] was more than 16 mg/L throughout.
As for `CCOC(=O)C1C(=O)C=C(Nc2ccc(Cl)cn2)CC1c1ccccc1` (centres undefined), the result in experiment [1] and in experiment [2] was inactive.
`CCOC(=O)C1C(=O)C=C(N(CC)CC)CC1c1ccccc1` (centres undefined): the result in [1] and in [2] was inactive.
For the compound `CCOC(=O)C1C(=O)C=C(Nc2ccc([N+](=O)[O-])cc2)CC1c1ccccc1` (centres undefined), the outcome in experiment [1] and in experiment [2] was inactive.
With `CCOC(=O)C1C(=O)C=C(Nc2ccc(N3CCOCC3)c(F)c2)CC1C` (centres undefined), the outcome in experiment [1], in experiment [2], in experiment [10], in experiment [11], in experiment [12] and in experiment [13] was inactive. Also, in [14], the outcome was inactive. The MIC in experiment [5], in [6], in [7], in experiment [8] and in [9] was more than 16 mg/L in each case.
As to `COC(=O)C1C(=O)C=C(Nc2ccc(N3CCN(C(=O)OC(C)(C)C)CC3)c(F)c2)CC1c1ccccc1` (centres undefined), the outcome in experiment [1] and in [2] was inactive.
As for `CCOC(=O)C1C(=O)C=C(N2CCOCC2)CC1c1ccccc1` (centres undefined), the outcome in experiment [1] and in experiment [2] was inactive.
Regarding `CCOC(=O)C1C(=O)C=C(Nc2ccc(O)cc2)CC1c1ccccc1` (centres undefined), the outcome in experiment [1] and in experiment [2] was inactive.
Turning to `COC(=O)C1C(=O)C=C(NCCc2ccccc2)CC1c1ccccc1` (centres undefined), the outcome in experiment [1] and in experiment [2] was inactive.
`CCOC(=O)C1C(=O)C=C(N2CCN(c3ccc([N+](=O)[O-])cc3F)CC2)CC1C` (centres undefined): the outcome in experiment [1] and in [2] was inactive.
As for `CCOC(=O)C1C(=O)C=C(Nc2ccc(N3CCN(C(=O)OC(C)(C)C)CC3)c(F)c2)CC1c1ccccc1` (centres undefined), the outcome in experiment [1] and in [2] was inactive.
As to `COC(=O)C1C(=O)C=C(Nc2ccc(F)cc2)CC1c1ccccc1` (centres undefined), the outcome in experiment [1] and in [2] was inactive.
With `CCOC(=O)C1C(=O)C=C(N2CCN(c3ccc([N+](=O)[O-])cc3F)CC2)CC1c1ccccc1` (centres undefined), the result in [1] and in experiment [2] was inactive.
Take `COC(=O)C1C(=O)C=C(N2CCCC2)CC1c1ccccc1` (centres undefined): the outcome in experiment [1] and in [2] was inactive.
On to `CCOC(=O)C1C(=O)C=C(Nc2ccccc2)CC1c1ccccc1` (centres undefined), for which the outcome in experiment [1] and in experiment [2] was inactive.
As for `CCOC(=O)C1C(=O)C=C(Nc2ccc(F)cc2)CC1c1ccccc1` (centres undefined), the result in experiment [1] and in [2] was inactive.
As to `CCN(CC)C1=CC(=O)C(C(=O)OC)C(c2ccccc2)C1` (centres undefined), the outcome in [1] and in experiment [2] was inactive.
In the case of `CCOC(=O)C1C(=O)C=C(Nc2ccc(N3CCOCC3)c(F)c2)CC1c1ccccc1` (centres undefined), the result in [1], in experiment [2], in experiment [10], in [11], in experiment [12] and in [13] was inactive. Further, in experiment [14], the outcome was inactive. For the same compound, the MIC in experiment [5], in experiment [6], in experiment [7], in experiment [8] and in [9] was more than 16 mg/L throughout.
As to `CCOC(=O)C1C(=O)C=C(Nc2ccc(Br)cc2)CC1C` (centres undefined), the outcome in experiment [3] and in experiment [4] was Active.
As to `CCOC(=O)C1C(=O)C=C(NCCCCc2ccccc2)CC1c1ccccc1` (centres undefined), the result in experiment [1] and in [2] was inactive.
Take `COC(=O)C1C(=O)C=C(NC[C@H]2CN(c3ccc(N4CCOCC4)c(F)c3)C(=O)O2)CC1c1ccccc1` (some centres undefined): the result in experiment [1], in [2], in experiment [10], in experiment [11], in experiment [12] and in experiment [13] was inactive. The outcome in experiment [14] was inactive. The MIC in experiment [5], in experiment [6], in experiment [7], in [8] and in experiment [9] was more than 16 mg/L throughout.
On to `CCOC(=O)C1C(=O)C=C(NCCc2ccccc2)CC1c1ccccc1` (centres undefined), for which the outcome in experiment [1] and in experiment [2] was inactive.
